≈ marks a conversion by molar mass, not a printed value.

Holding throughout (assay type): functional
One experiment deals with Escherichia coli. Nature of the experiment: Antibacterial activity against Escherichia coli ATCC 11303 after 24 hrs by microtiter broth dilution method. The note with it: ATCC 11303, 24 h. The procedure, abridged:
(§1)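 Compounds dissolved in DMSO and serially diluted by microtiter broth dilution following NCCLS guidance. Plates incubated at 37 °C for 24 h. MIC80 (ug/mL) taken as the lowest concentration inhibiting visible growth. Ceftazidime, cefotaxime, cefradine and sodium penicillin served as reference drugs.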

In a further experiment the test system is Pseudomonas aeruginosa. Description: Antibacterial activity against Pseudomonas aeruginosa ATCC 49189 after 24 hrs by microtiter broth dilution method. The note with it: ATCC 49189, 24 h. In a few lines: as §1
Experiment [1] deals with Staphylococcus aureus. Description: Antibacterial activity against Staphylococcus aureus ATCC 29213 after 24 hrs by microtiter broth dilution method. The note with it: ATCC 29213, 24 h. The procedure, abridged:
as §1

The subject of experiment [2] is Staphylococcus aureus. Nature of the experiment: Antibacterial activity against methicillin-resistant Staphylococcus aureus ATCC 700699 after 24 hrs by microtiter broth dilution method. The note with it: ATCC 700699, 24 h. The procedure, abridged:
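Compounds dissolved in DMSO and serially diluted in microtiter broth following NCCLS guidance. Plates were incubated at 37 °C for 24 h. MIC80 was read as the lowest concentration inhibiting visible growth of the organism, in µg/mL.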

The subject of a further experiment is Bacillus subtilis. Description: Antibacterial activity against Bacillus subtilis ATCC 33712 after 24 hrs by microtiter broth dilution method. To be noted: ATCC 33712, 24 h. In a few lines: as §1

Take `c1ccc(COc2ccc3cc(-c4ccccc4)oc3c2)cc1`: the MIC80 was above 200 µg/mL with Escherichia coli; 100 µg/mL (≈ 333 µM) against Pseudomonas aeruginosa; 100 µg/mL (≈ 333 µM) against Staphylococcus aureus [1]; above 200 µg/mL against Staphylococcus aureus [2]; 100 µg/mL (≈ 333 µM) against Bacillus subtilis.
With `COc1ccc(-c2cc3ccc(OCc4ccccc4)cc3o2)cc1`, the MIC80 in the experiment with Escherichia coli, against Pseudomonas aeruginosa, with Staphylococcus aureus [1], against Staphylococcus aureus [2] and in the experiment with Bacillus subtilis was above 200 µg/mL throughout.
Regarding `Cc1ccc(-c2cc3ccc(OCc4ccccc4)cc3o2)o1`, the MIC80 was above 200 µg/mL against Escherichia coli; above 200 µg/mL in the experiment on Pseudomonas aeruginosa; above 200 µg/mL against Staphylococcus aureus [1]; 12.5 µg/mL (≈ 41.1 µM) with Staphylococcus aureus [2]; above 200 µg/mL with Bacillus subtilis.
Regarding `Oc1ccc2cc(-c3ccccc3)oc2c1`, the MIC80 against Escherichia coli is 6.25 µg/mL (≈ 29.7 µM); in the experiment with Pseudomonas aeruginosa it was 0.78 µg/mL (≈ 3.71 µM); against Staphylococcus aureus [1] it was 6.25 µg/mL (≈ 29.7 µM); against Staphylococcus aureus [2] it was 1.56 µg/mL (≈ 7.42 µM); against Bacillus subtilis, 3.12 µg/mL (≈ 14.8 µM).
`COc1ccc(-c2cc3ccc(O)cc3o2)cc1`: the MIC80 against Escherichia coli worked out at 3.12 µg/mL (≈ 13 µM); against Pseudomonas aeruginosa it was 1.56 µg/mL (≈ 6.49 µM); with Staphylococcus aureus [1], 1.56 µg/mL (≈ 6.49 µM); with Staphylococcus aureus [2], 0.78 µg/mL (≈ 3.25 µM); in the experiment with Bacillus subtilis it was 1.56 µg/mL (≈ 6.49 µM).
In the case of `Cc1ccc(-c2cc3ccc(O)cc3o2)o1`, the MIC80 against Escherichia coli was 3.12 µg/mL (≈ 14.6 µM); against Pseudomonas aeruginosa it was 0.78 µg/mL (≈ 3.64 µM); in the experiment with Staphylococcus aureus [1], 1.56 µg/mL (≈ 7.28 µM); with Staphylococcus aureus [2], 3.12 µg/mL (≈ 14.6 µM); against Bacillus subtilis, 1.56 µg/mL (≈ 7.28 µM).
Consider `Cc1oc(-c2ccccc2)nc1CCOc1ccc2cc(-c3ccccc3)oc2c1`, for which the MIC80 in the experiment on Escherichia coli, with Pseudomonas aeruginosa, in the experiment with Staphylococcus aureus [1], with Staphylococcus aureus [2] and against Bacillus subtilis was above 200 µg/mL each time.
Regarding `COc1ccc(-c2cc3ccc(OCCc4nc(-c5ccccc5)oc4C)cc3o2)cc1`, the MIC80 is above 200 µg/mL in the experiment on Escherichia coli; above 200 µg/mL against Pseudomonas aeruginosa; above 200 µg/mL against Staphylococcus aureus [1]; above 200 µg/mL in the experiment with Staphylococcus aureus [2]; 50 µg/mL (≈ 118 µM) in the experiment on Bacillus subtilis.
Consider `CC(=O)c1c(-c2ccc(C)o2)oc2cc(OCCc3nc(-c4ccccc4)oc3C)ccc12`, for which the MIC80 with Escherichia coli, in the experiment on Pseudomonas aeruginosa, against Staphylococcus aureus [1], in the experiment on Staphylococcus aureus [2] and against Bacillus subtilis was above 200 µg/mL each time.
For `COc1ccc(-c2oc3cc(OCCc4nc(-c5ccccc5)oc4C)ccc3c2C(C)=O)cc1`, the MIC80 in the experiment with Escherichia coli, with Pseudomonas aeruginosa, against Staphylococcus aureus [1], with Staphylococcus aureus [2] and with Bacillus subtilis was above 200 µg/mL throughout.
For the compound `Cc1ccc(-c2oc3cc(OCCc4nc(-c5ccccc5)oc4C)ccc3c2C(=O)c2ccco2)o1`, the MIC80 against Escherichia coli, with Pseudomonas aeruginosa, against Staphylococcus aureus [1], in the experiment on Staphylococcus aureus [2] and in the experiment on Bacillus subtilis was above 200 µg/mL in each case.
Take `Cc1ccc(-c2oc3cc(OCCc4nc(-c5ccccc5)oc4C)ccc3c2C(=O)c2ccc(C(F)(F)F)cc2)o1`: the MIC80 in the experiment with Escherichia coli, in the experiment on Pseudomonas aeruginosa, in the experiment with Staphylococcus aureus [1], against Staphylococcus aureus [2] and in the experiment with Bacillus subtilis was above 200 µg/mL each time.
As for `COc1cc(C(=O)c2c(-c3ccc(C)o3)oc3cc(OCCc4nc(-c5ccccc5)oc4C)ccc23)cc(OC)c1OC`, the MIC80 in the experiment with Escherichia coli is above 200 µg/mL; with Pseudomonas aeruginosa, above 200 µg/mL; in the experiment with Staphylococcus aureus [1], 12.5 µg/mL (≈ 21.1 µM); against Staphylococcus aureus [2] it was above 200 µg/mL; in the experiment on Bacillus subtilis, above 200 µg/mL.
For the compound `CC(=O)c1c(-c2ccc(C)o2)oc2cc(O)ccc12`, the MIC80 amounted to 12.5 µg/mL (≈ 48.8 µM) in the experiment on Escherichia coli; 12.5 µg/mL (≈ 48.8 µM) in the experiment with Pseudomonas aeruginosa; 6.25 µg/mL (≈ 24.4 µM) with Staphylococcus aureus [1]; 6.25 µg/mL (≈ 24.4 µM) against Staphylococcus aureus [2]; 12.5 µg/mL (≈ 48.8 µM) in the experiment with Bacillus subtilis.
For `COc1ccc(-c2oc3cc(OCCc4nc(-c5ccccc5)oc4C)ccc3c2C(=O)/C=C/c2cc(OC)c(OC)c(OC)c2)cc1`, the MIC80 in the experiment on Escherichia coli, in the experiment with Pseudomonas aeruginosa, against Staphylococcus aureus [1], in the experiment with Staphylococcus aureus [2] and against Bacillus subtilis was above 200 µg/mL throughout.
Regarding `COc1cc(/N=C/c2c(-c3ccccc3)oc3cc(OCCc4nc(-c5ccccc5)oc4C)ccc23)cc(OC)c1OC`, the MIC80 was above 200 µg/mL against Escherichia coli; above 200 µg/mL with Pseudomonas aeruginosa; 3.12 µg/mL (≈ 5.3 µM) in the experiment with Staphylococcus aureus [1]; above 200 µg/mL against Staphylococcus aureus [2]; above 200 µg/mL in the experiment on Bacillus subtilis.
Turning to `COc1cc(NCc2c(-c3ccccc3)oc3cc(OCCc4nc(-c5ccccc5)oc4C)ccc23)cc(OC)c1OC`, the MIC80 against Escherichia coli, against Pseudomonas aeruginosa, with Staphylococcus aureus [1], with Staphylococcus aureus [2] and with Bacillus subtilis was above 200 µg/mL each time.
With `CO/N=C(\C(=O)N[C@@H]1C(=O)N2C(C(=O)O)=C(COC(C)=O)CS[C@H]12)c1csc(N)n1` [CEFOTAXIME], the MIC80 was above 200 µg/mL against Escherichia coli, 3.12 µg/mL (≈ 6.85 µM) with Staphylococcus aureus [1], 3.12 µg/mL (≈ 6.85 µM) with Staphylococcus aureus [2] and 0.78 µg/mL (≈ 1.71 µM) with Bacillus subtilis.
Consider `CC(C)(O/N=C(\C(=O)N[C@@H]1C(=O)N2C(C(=O)[O-])=C(C[n+]3ccccc3)CS[C@H]12)c1csc(N)n1)C(=O)O` [CEFTAZIDIME], for which the MIC80 with Escherichia coli is above 200 µg/mL; in the experiment with Pseudomonas aeruginosa it was 12.5 µg/mL (≈ 22.9 µM); with Staphylococcus aureus [1], 0.78 µg/mL (≈ 1.43 µM); in the experiment with Staphylococcus aureus [2], 12.5 µg/mL (≈ 22.9 µM); against Bacillus subtilis, 6.25 µg/mL (≈ 11.4 µM).
On to `CC1=C(C(=O)O)N2C(=O)[C@@H](NC(=O)[C@H](N)C3=CCC=CC3)[C@H]2SC1` [CEPHRADINE], for which the MIC80 against Escherichia coli was 25 µg/mL (≈ 71.5 µM); in the experiment with Pseudomonas aeruginosa it was above 200 µg/mL; in the experiment on Staphylococcus aureus [1], above 200 µg/mL; against Staphylococcus aureus [2], above 200 µg/mL; in the experiment with Bacillus subtilis, 50 µg/mL (≈ 143 µM).
Take `CC1(C)S[C@@H]2[C@H](NC(=O)Cc3ccccc3)C(=O)N2[C@H]1C(=O)[O-].[Na+]` [PENICILLIN G SODIUM]: the MIC80 against Escherichia coli was 0.78 µg/mL; against Staphylococcus aureus [1], 3.12 µg/mL; in the experiment on Staphylococcus aureus [2], 3.12 µg/mL; in the experiment with Bacillus subtilis it was below 0.39 µg/mL.

Source of the values: ChEMBL document CHEMBL2040849, “Synthesis and antimicrobial evaluation of 3-methanone-6-substituted-benzofuran derivatives” (2012).
